# Compounds with a hit are over-represented: about 4.6% of the library has one in this group of screens.
# GPR7 antagonist – blocks human GPR7 receptor signaling; inhibition, % at 4.4 µM; GPR7-expressing cells, fluorescence antagonist assay; AID 1861; 290,000 tested, 1.1% active; P48145; in the data active = inhibition above about 16%, passing the limit was not always enough;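 note: cells stimulated with the agonist NPW; 0% = agonist with vehicle and 100% = vehicle without agonist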
# Target sequence (P48145 whole entry, looked up): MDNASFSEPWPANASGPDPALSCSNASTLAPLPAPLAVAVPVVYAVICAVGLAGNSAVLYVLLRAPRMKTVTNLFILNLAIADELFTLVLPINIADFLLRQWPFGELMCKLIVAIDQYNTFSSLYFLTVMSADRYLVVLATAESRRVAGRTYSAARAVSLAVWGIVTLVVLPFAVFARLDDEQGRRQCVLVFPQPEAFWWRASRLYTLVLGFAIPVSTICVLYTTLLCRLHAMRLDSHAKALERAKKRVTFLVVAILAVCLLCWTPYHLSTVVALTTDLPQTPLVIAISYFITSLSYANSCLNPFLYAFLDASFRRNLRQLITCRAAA
# OX1R antag-1 – blocks the human orexin 1 receptor; O43613; OX1R-expressing cells, FRET antagonist read-out; inhibition, % at 6.6 µM; 330,000 tested, 1.8% active; AID 485270; in the data active = inhibition mostly above about 38%, no sharp cut-off; inactive = mostly below about 40%;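 note: 0% = agonist challenge alone and 100% = reference antagonist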
# Target sequence (O43613 whole entry, looked up): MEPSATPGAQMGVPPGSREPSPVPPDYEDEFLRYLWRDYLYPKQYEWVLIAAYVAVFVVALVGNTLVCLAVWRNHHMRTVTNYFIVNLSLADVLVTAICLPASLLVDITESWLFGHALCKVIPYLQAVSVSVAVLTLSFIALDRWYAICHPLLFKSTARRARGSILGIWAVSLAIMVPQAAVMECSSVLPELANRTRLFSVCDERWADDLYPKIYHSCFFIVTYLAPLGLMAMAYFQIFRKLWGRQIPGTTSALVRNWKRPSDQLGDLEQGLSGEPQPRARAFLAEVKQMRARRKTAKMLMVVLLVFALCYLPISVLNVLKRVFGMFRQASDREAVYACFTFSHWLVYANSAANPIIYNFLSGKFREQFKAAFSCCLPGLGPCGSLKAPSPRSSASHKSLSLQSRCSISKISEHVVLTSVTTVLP
# OX1R antag-2 – antagonists of human orexin 1 receptor; O43613; CHO/OX1R cells, Fluo-8 calcium fluorescence, orexin A; inhibition, % at 5 µM; 330,000 tested, 0.43% active; AID 434989;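 active = inhibition above its plate's threshold, mean inhibition of all tested compounds on the plate plus 3 SD, cut at about 37% in these data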;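 note: 0% = orexin A challenge wells and 100% = SB-334867-A antagonist wells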
# TAAR1 ag – agonists of human TAAR1 | Q96RJ0 | CHO RD-HGA16 TAAR1, Fluo-8 calcium fluorescence; vehicle wells 0%, saturating PEA agonist 100% | activation, % at 3 µM | 360,000 tested, 0.99% active;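 active = activation above the mean activation of all test compounds in the run plus 3 SD, cut at about 38% in these data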
#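 Test system: RD-HGA16 (CHO) cells co-expressing Gα16 and hTAAR1; dosing: one-point dosing at 3 µM (nominal); timing: 17-24 h seeding, 75 min 37 °C dye, 30 min RT; signal: kinetic Fluo-8 calcium fluorescence; read-out basis: % activation relative to PEA EC100 response; controls: DMSO and PEA EC100; replicates: n 1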
# TAAR1 antagonist – antagonists of human TAAR1; Q96RJ0; CHO RD-HGA16 TAAR1, Fluo-8 calcium fluorescence, antagonist; inhibition, % at 3 µM; 360,000 tested, 1.5% active;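 active = inhibition above a per-plate cutoff, the mean inhibition of test compounds on that plate plus 3 SD, cut at about 49% in these data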;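 note: 0% = DMSO plus EC80 beta-PEA response and 100% = DMSO alone without agonist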
#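 Test system – hTAAR1-expressing CHO RD-HGA16 cells, Gα16-coupled · Reagent – β-PEA at EC80 concentration, post-compound challenge · Compound dosing – 3 µM, single point · Timing – 140 s kinetic read after compound, 140 s after agonist · Detection – Fluo-8 intracellular calcium dye fluorescence, real-time kinetic reads · Control set – DMSO and EC80 PEA controls · Repeats – n of 1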
# CHO parental Ca – counter-screen: ATP calcium response change in parental CHO cells; parental CHO-K1, ATP-induced calcium, Fluo-8 fluorescence; inhibition, % at 5.6 µM; 330,000 tested, 0.63% active;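 active = inhibition above that plate's mean sample inhibition plus 3 SD, cut at about 26% in these data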;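 note: 0% = ATP-challenged DMSO wells and 100% = DMSO wells without ATP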
#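 Measured by: calcium-sensitive Fluo-8 fluorescence / Test system: CHO parental line / Controls: ATP-challenged DMSO wells low, unchallenged DMSO wells high / Measure: % inhibition / Compound: single nominal dose of 5.6 µM per compound / Replicates: single well per compound, no replicates / Reagent: ATP as calcium-mobilizing challenge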
# OX1R HTRF conf – OX1R (human) antagonism, HTRF confirmed; shares compounds with OX1R antag-1; OX1R-expressing cells, HTRF antagonist assay; inhibition, % at 6.6 µM; 1,800 tested, 49% active; AID 492964; in the data active = inhibition above about 55%;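 note: CHO cells expressing OX1R stimulated with orexin A at about EC80; 0% = agonist challenge alone and 100% = reference antagonist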
# CHO-K1 HTRF – signal in parental CHO-K1 cells, OX1R antagonist counter-screen. shares compounds with OX1R antag-1. HTRF counterscreen. inhibition, % at 6.6 µM. 1,800 tested, 48% active. AID 493232; in the data active = inhibition above about 17%;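 note: 0% = agonist challenge with vehicle and 100% = vehicle alone without agonist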
# TAAR1 nonsel count – nonselective antagonist in TAAR1 antagonist counter-screen; 2,400 tested, 77% active; counterscreen cell line, calcium fluorescence, antagonist mode; shares compounds with TAAR1 antagonist; inhibition, % at 3 µM; in the data active = inhibition above about 22%;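 note: CHO-Ga16 host cells stimulated with ATP at an EC80 level; 0% = agonist EC80 plus vehicle and 100% = vehicle without agonist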
# TAAR1 ant conf – human TAAR1 antagonism, confirmed; shares compounds with TAAR1 antagonist; TAAR1-expressing cells, fluorescence antagonist read-out; inhibition, % at 3 µM; 2,400 tested, 40% active; in the data active = inhibition above about 49%;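 note: CHO-Ga16 host cells challenged with agonist PEA near its EC80; 0% = agonist at EC80 plus vehicle and 100% = vehicle with no agonist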
# Ga16 nonsel ag – nonselective Ga16 agonism, counter-screen | Ga16-expressing cells, calcium fluorescence, agonist counterscreen | shares compounds with TAAR1 antagonist | activation, % at 3 µM | 2,400 tested, 18% active; in the data active = activation above about 12%;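 note: 0% = vehicle wells and 100% = saturating stimulus response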
# TAAR1 ag count – counter-screen for human TAAR1 antagonists: TAAR1 agonists; shares compounds with TAAR1 antagonist; hTAAR1 cell line, fluorescence activation, agonist mode; activation, % at 3 µM; 2,400 tested, 2% active; in the data active = activation above about 37%;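 note: CHO cells stably expressing TAAR1 with calcium dye readout; 0% = DMSO vehicle and 100% = full agonist response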
# An asterisk follows results filed as active; · = not tested or not shown.
SMILES,GPR7 antagonist,OX1R antag-1,OX1R antag-2,TAAR1 ag,TAAR1 antagonist,CHO parental Ca,OX1R HTRF conf,CHO-K1 HTRF,others
COc1cc(OC)cc(C(=O)Nc2ccc(-c3nc4ccccc4o3)cc2)c1,-15,86*,12,14,64*,-14,25,7,TAAR1 nonsel count=26*;TAAR1 ant conf=31;Ga16 nonsel ag=2;TAAR1 ag count=-1
O=C(NNC(=S)NC(=O)c1ccccc1[N+](=O)[O-])c1ccc(Cl)cc1Cl,-3,20,-4,6,-11,1,·,·,
COc1cc(/C=N/NC(=O)c2sc(N)c(C#N)c2C)cc(Br)c1O,0,82*,-18,18,41,-12,30,-5,
Oc1ccc(C[C@H]2CN([C@@H](Cc3cccc(O)c3)CN3CCC[C@@H]3CN3C(=S)NC[C@@H]3Cc3ccccc3)C(=S)N2CC2CCCCC2)cc1,·,·,·,0,-15,·,·,·,
CC1(C(=O)Nc2cccc3cccnc23)CCN1C(=O)CC1CC1 (configuration not stated),·,·,·,-1,-8,·,·,·,
O=Nc1c(-c2c(O)[nH]c3cc(Br)ccc23)[nH]c2ccccc12,0,98*,-14,-3,50*,-20,79*,26*,TAAR1 nonsel count=21;TAAR1 ant conf=33;Ga16 nonsel ag=-1;TAAR1 ag count=-4
Cc1nc2cc(NC(=O)Nc3cccc4ccccc34)ccc2n1C,-11,7,-20,9,2,-6,·,·,
COCCN(C(=O)CNC(=O)c1ccco1)C(C(=O)NC1CCCCC1)c1cccs1 (configuration not stated),-8,-5,-18,2,-11,-19,·,·,
CN1C(=O)/C(=C2\SC(=S)N(C(CCC(=O)O)C(=O)O)C2=O)c2ccccc21 (configuration not stated),-5,142*,-15,6,-5,0,57*,102*,
Cc1cc(=O)n(C)c(=O)n1CCCCOc1ccc([N+](=O)[O-])cc1,13,104*,8,3,12,0,25,16,
CCN(CC)c1c(C)nc2ccc(C(=O)Nc3cc(-c4ccccc4)ccc3OC)cn12,·,·,·,0,5,·,·,·,
Cc1ccc(NC(=O)c2ccccc2NS(=O)(=O)c2ccc(Cl)s2)cc1,11,46,15,4,28,-5,·,·,
COc1ccc(-c2oc3ccc(N4CCOCC4)cc3c2C#CCO)cc1,·,81*,13,7,58*,-11,39,7,TAAR1 nonsel count=23*;TAAR1 ant conf=44;Ga16 nonsel ag=5;TAAR1 ag count=10
O=C(CN1CCN(c2ccc(O)cc2)CC1)Nc1cc([N+](=O)[O-])ccc1Cl,-4,79*,8,6,10,-7,32,47*,
O=C(Nc1cccc(-c2nc3ncccc3o2)c1)c1cc2ccccc2o1,-9,105*,1,16,61*,-35,92*,19*,TAAR1 nonsel count=28*;TAAR1 ant conf=49*;Ga16 nonsel ag=6;TAAR1 ag count=7
O=c1c2ccccc2nc2n1CC/C2=C\N1CCN(c2ccc([N+](=O)[O-])cc2)CC1,·,94*,-12,1,0,-6,32,23*,
CCOC(=O)CSc1nc(-c2ccccc2)nc2ccc(F)cc12,-2,1,-7,4,-22,-13,·,·,
CC(C)(C)OC(=O)N1CCC[C@H]1C(=O)N/N=C/c1ccc2ncccc2c1,0,13,13,4,-37,-7,·,·,
CN(C)CCCNc1ccc(S(N)(=O)=O)cc1[N+](=O)[O-],-7,122*,2,7,4,-4,39,55*,
O=C(N/N=C\c1c(F)c(F)c(F)c(F)c1F)c1ccc(-c2ccccc2)cc1,-9,5,-11,2,-3,-7,·,·,
CCc1nc2ccc(C(=O)NCCN3CCNC3=O)cn2c1N(CC)CCOC,·,·,·,3,-13,·,·,·,
O=C(NCCC1=CCCCC1)c1cc(COc2c(F)cccc2F)on1,0,6,-26,8,-17,-24,·,·,
Cc1cccc(NC(=O)c2ccc([N+](=O)[O-])o2)n1,4,97*,-8,11,-5,-5,45,64*,
C[C@H](CO)N1C[C@H](C)[C@H](CN(C)C(=O)C2CC2)OCc2cnnn2CCCC1=O,·,·,·,3,-6,·,·,·,
O=C(NCc1ccc(C(F)(F)F)cc1)c1ccc2c(c1)S(=O)(=O)c1ccccc1C2=O,·,20,-18,13,0,-1,·,·,
SMILES,GPR7 antagonist,OX1R antag-1,OX1R antag-2,TAAR1 ag,TAAR1 antagonist,CHO parental Ca,OX1R HTRF conf,CHO-K1 HTRF,others
COc1cccc2oc3cc(C#Cc4ccccn4)ccc3c(=O)c12,8,79*,-26,19,-5,-35,64*,13,
O=C(c1nc2nc(-c3ccccc3)cc(C(F)(F)F)n2n1)N1CCOCC1,-9,77*,0,2,-17,-4,22,27*,
CCOc1ccccc1NC(=S)NNS(=O)(=O)c1c(C)cc(C)cc1C,-3,97*,-13,1,-15,-3,26,4,
O=C(COC(=O)/C=C/c1ccc(Cl)cc1)Nc1ccc2[nH]c(=O)[nH]c2c1,·,5,1,3,-14,5,·,·,
COc1ccc(-n2nc([N+](=O)[O-])c(=NCCc3ccc(OC)c(OC)c3)n2O)cc1,-2,84*,-9,5,-20,1,46,54*,
CCOC(=O)c1cc2c(=O)n3ccccc3nc2n(CCCOC)c1=NC(=O)c1ccncc1,4,85*,-9,13,43,-19,34,33*,
CC(C)c1[nH]nc2c1C(c1ccccc1)N(Cc1ccccc1)C2=O (configuration not stated),·,·,·,7,-3,·,·,·,
O=C1NC(=O)/C(=C\c2ccc(Oc3ccc([N+](=O)[O-])cn3)cc2)S1,9,77*,2,-1,-6,17,46,10,
COC(=O)N1C2CCCCC2=NN(c2ccccc2)N1C(=O)OC (configuration not stated),·,·,·,1,-29,·,·,·,
COc1ccc(Cl)cc1N(CC(=O)NCCSc1ccccn1)S(=O)(=O)c1ccccc1,0,79*,10,11,58*,-13,80*,8,TAAR1 nonsel count=16;TAAR1 ant conf=32;Ga16 nonsel ag=5;TAAR1 ag count=6
CC(Nc1nc(-c2ccccc2)nc2ccccc12)c1ccccc1 (configuration not stated),-26,14,-44,3,-31,25,·,·,

# Bioassay records (PubChem BioAssay)
